The values that follow come from paper PMC3428732 (Analytical chemistry, 2012).

Data set [1] is described as follows: Peptide degradation in a HeLa cytosolic lysate. In kind it is in vitro ADME, human. The note with it: for half-life at 1 μM: human, HeLa cytosolic lysate. Put shortly:
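Fluorescein-labelled peptide (1 μM) incubated at 37 °C with HeLa or LNCaP cytosolic lysate (3 mg mL⁻¹ total protein). Aliquots were quenched with HCl to 100 mM final; the 0 min point was acidified before peptide addition. Products were separated by CE-LIF, and fragments were identified by spiking in 250 nM standards. Initial rates were taken from the 0 and 5 min points, normalised to cytosolic protein (zmol pg⁻¹ s⁻¹). Triplicates used different lysates; mean ± SD.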

Data set [2] deals with PKB activity in single LNCaP cells. Briefly: Peptide phosphorylation in single LNCaP cells. The note with it: LNCaP cells pre-incubated with 500 nM wortmannin (10 min), then loaded with VI-B, 5 min; n = 10. In kind it is cell-based, human.
The next data set addresses PKBα kinase (Homo sapiens, UniProt P31749). The experiment in a line: in vitro kinase assay with purified PKBα. The data set is classed as biochemical. Put shortly: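 Active purified PKBα (6 nM) with N-terminally fluorescein-labelled peptide substrate (25 μM) at 30 °C. Buffer: 8 mM MOPS pH 7.0, 0.2 mM EDTA, 4 mM MgCl₂, 1 mM ATP. Aliquots were removed over time and stopped by heating at 90 °C for 4 min. Phosphorylation was quantified by CE-LIF. Triplicates used different enzyme aliquots on different days; mean ± SD.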

Square brackets hold non-standard residues; d marks the D form. Peptide text beside a SMILES is read from it. * marks the point of attachment. 6FAM = O=C1OC2(c3ccc(O)cc3Oc3cc(O)ccc32)c2cc(C(=O)*)ccc21; Phe(F5) = N[C@@H](Cc1c(F)c(F)c(F)c(F)c1F)C(=O)O; NMeR = CN[C@@H](CCCNC(=N)N)C(=O)O; NMeF = CN[C@@H](Cc1ccccc1)C(=O)O; βAla = NCCC(=O)O

PKBα kinase, sequence (P31749 whole entry): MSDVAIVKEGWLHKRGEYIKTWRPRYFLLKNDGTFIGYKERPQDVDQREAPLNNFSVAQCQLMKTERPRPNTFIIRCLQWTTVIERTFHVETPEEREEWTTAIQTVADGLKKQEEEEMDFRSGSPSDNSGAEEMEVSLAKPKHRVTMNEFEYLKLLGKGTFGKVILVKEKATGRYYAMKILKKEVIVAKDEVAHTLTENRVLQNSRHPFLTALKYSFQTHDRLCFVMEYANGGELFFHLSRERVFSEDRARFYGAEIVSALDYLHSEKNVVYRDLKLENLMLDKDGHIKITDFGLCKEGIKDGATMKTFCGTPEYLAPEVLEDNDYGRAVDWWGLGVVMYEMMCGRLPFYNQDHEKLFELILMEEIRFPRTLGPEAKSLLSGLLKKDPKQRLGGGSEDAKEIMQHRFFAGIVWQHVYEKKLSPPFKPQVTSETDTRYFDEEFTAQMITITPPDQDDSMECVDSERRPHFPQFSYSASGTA

What is called half-life is how long it takes for the measured level to halve. Compound `C[C@H](NC(=O)[C@H](Cc1ccccc1)NC(=O)[C@@H](NC(=O)CCNC(=O)[C@H](C)NC(=O)[C@H](CCCNC(=N)N)N(C)C(=O)[C@@H]1CCCN1C(=O)[C@H](CCCNC(=N)N)NC(=O)CNC(=O)c1ccc2c(c1)C1(OC2=O)c2ccc(O)cc2Oc2cc(O)ccc21)[C@@H](C)O)C(=O)N[C@@H](CCC(=O)O)C(=O)NCC(N)=O` [IV-A, 6FAM-GRP-MeArg-A-βAla-TFAEG] (6FAM-GRP[NMeR]A[βAla]TFAEG-NH2) came in with a half-life at 1 μM in data set [1] of 14 min.

In turn, `C[C@H](NC(=O)[C@H](C)NC(=O)[C@@H](CCCNC(=N)N)NC(=O)[C@@H]1CCCN1C(=O)[C@H](CCCNC(=N)N)NC(=O)CNC(=O)c1ccc2c(c1)C1(OC2=O)c2ccc(O)cc2Oc2cc(O)ccc21)C(=O)N[C@H](C(=O)N[C@@H](Cc1ccccc1)C(=O)N[C@@H](C)C(=O)N[C@@H](CCC(=O)O)C(=O)NCC(N)=O)[C@@H](C)O` [III-D, 6FAM-GRP-DArg-AATFAEG] (6FAM-GRP[dR]AATFAEG-NH2) had a half-life at 1 μM in data set [1] of 17 min.

For `COC[C@H]1OC(=O)c2coc3c2[C@@]1(C)C1=C(C3=O)[C@@H]2CCC(=O)[C@@]2(C)C[C@H]1OC(C)=O` [wortmannin, Wortmannin], the “formation of phosphorylated product of VI-B” value in data set [2] was 13% ± 12%.

For `C[C@H](NC(=O)[C@H](Cc1ccccc1)NC(=O)[C@@H](NC(=O)[C@H](Cc1ccccc1)N(C)C(=O)[C@H](C)NC(=O)[C@H](CCCNC(=N)N)N(C)C(=O)[C@@H]1CCCN1C(=O)[C@H](CCCNC(=N)N)NC(=O)CNC(=O)c1ccc2c(c1)C1(OC2=O)c2ccc(O)cc2Oc2cc(O)ccc21)[C@@H](C)O)C(=O)N[C@@H](CCC(=O)O)C(=O)NCC(N)=O` [IV-E, 6FAM-GRP-MeArg-A-MePhe-TFAEG] (6FAM-GRP[NMeR]A[NMeF]TFAEG-NH2), the half-life at 1 μM in data set [1] was determined as 2 min.

As for `C[C@H](NC(=O)[C@H](Cc1ccccc1)NC(=O)[C@@H](NC(=O)[C@H](CCC(=O)O)NC(=O)[C@H](C)NC(=O)[C@H](CCCNC(=N)N)N(C)C(=O)[C@@H]1CCCN1C(=O)[C@H](CCCNC(=N)N)NC(=O)CNC(=O)c1ccc2c(c1)C1(OC2=O)c2ccc(O)cc2Oc2cc(O)ccc21)[C@@H](C)O)C(=O)N[C@@H](CCC(=O)O)C(=O)NCC(N)=O` [IV-C, 6FAM-GRP-MeArg-A-Glu-TFAEG] (6FAM-GRP[NMeR]AETFAEG-NH2), the half-life at 1 μM in data set [1] is 37 min.

For the compound `C[C@H](NC(=O)[C@H](Cc1ccccc1)NC(=O)[C@@H](NC(=O)[C@H](Cc1ccccc1)NC(=O)[C@H](C)NC(=O)[C@H](CCCNC(=N)N)N(C)C(=O)[C@@H]1CCCN1C(=O)[C@H](CCCNC(=N)N)NC(=O)CNC(=O)c1ccc2c(c1)C1(OC2=O)c2ccc(O)cc2Oc2cc(O)ccc21)[C@@H](C)O)C(=O)N[C@@H](CCC(=O)O)C(=O)NCC(N)=O` [IV-D, 6FAM-GRP-MeArg-A-FTFAEG] (6FAM-GRP[NMeR]AFTFAEG-NH2), the “fold faster t50%P than peptide III-B” value at PKBα kinase is on record as “over 30 X”. The compound also showed a half-life at 1 μM in data set [1] of 14 min.

With `C[C@H](NC(=O)[C@H](CCCNC(=N)N)N(C)C(=O)[C@@H]1CCCN1C(=O)[C@H](CCCNC(=N)N)NC(=O)CNC(=O)c1ccc2c(c1)C1(OC2=O)c2ccc(O)cc2Oc2cc(O)ccc21)C(=O)N[C@@H](Cc1ccccc1)C(=O)N[C@H](C(=O)N[C@@H](Cc1ccccc1)C(=O)N[C@H](C)C(=O)N[C@@H](CCC(=O)O)C(=O)NCC(N)=O)[C@@H](C)O` [V-B, 6FAM-GRP-MeArg-AFTF-DAla-EG] (6FAM-GRP[NMeR]AFTF[dA]EG-NH2), in data set [1] (HeLa lysate), the “fold greater t1/2 than peptide IV-D” value was “over 60 X”. The compound further displayed a half-life at 1 μM in data set [1] of 895 min.

With `C[C@H](NC(=O)[C@H](Cc1c(F)c(F)c(F)c(F)c1F)NC(=O)[C@@H](NC(=O)[C@H](Cc1ccccc1)NC(=O)[C@H](C)NC(=O)[C@H](CCCNC(=N)N)N(C)C(=O)[C@@H]1CCCN1C(=O)[C@H](CCCNC(=N)N)NC(=O)CNC(=O)c1ccc2c(c1)C1(OC2=O)c2ccc(O)cc2Oc2cc(O)ccc21)[C@@H](C)O)C(=O)N[C@@H](CCC(=O)O)C(=O)NCC(N)=O` [V-A, 6FAM-GRP-MeArg-AFT-Phe(F5)-AEG] (6FAM-GRP[NMeR]AFT[Phe(F5)]AEG-NH2), the half-life at 1 μM in data set [1] stood at 88 min.

For `C[C@H](NC(=O)[C@H](C)NC(=O)[C@H](CCCNC(=N)N)N(C)C(=O)[C@@H]1CCCN1C(=O)[C@H](CCCNC(=N)N)NC(=O)CNC(=O)c1ccc2c(c1)C1(OC2=O)c2ccc(O)cc2Oc2cc(O)ccc21)C(=O)N[C@H](C(=O)N[C@@H](Cc1ccccc1)C(=O)N[C@@H](C)C(=O)N[C@@H](CCC(=O)O)C(=O)NCC(N)=O)[C@@H](C)O` [III-B, 6FAM-GRP-MeArg-AATFAEG] (6FAM-GRP[NMeR]AATFAEG-NH2), on PKBα kinase, the “fold longer t50%P than peptide I” value is recorded as “more than 50 X”. Besides, the “6-residue fragment (alanine-threonine bond hydrolysis), % of all peptide present” value in data set [1] (HeLa lysate, within 15 min) is on record as 92%. Also, in data set [1], the half-life at 1 μM was found to be 2 min.

In data set [1], `C[C@H](NC(=O)[C@H](Cc1ccccc1)NC(=O)[C@@H](NC(=O)[C@@H](C)NC(=O)[C@H](C)NC(=O)[C@H](CCCNC(=N)N)N(C)C(=O)[C@@H]1CCCN1C(=O)[C@H](CCCNC(=N)N)NC(=O)CNC(=O)c1ccc2c(c1)C1(OC2=O)c2ccc(O)cc2Oc2cc(O)ccc21)[C@@H](C)O)C(=O)N[C@@H](CCC(=O)O)C(=O)NCC(N)=O` [IV-B, 6FAM-GRP-MeArg-A-DAla-TFAEG] (6FAM-GRP[NMeR]A[dA]TFAEG-NH2) gave a half-life at 1 μM of 32 min.
